# Experimental data from paper PMC13435124 (The FASEB Journal, 2026).
# “Also recorded” adds a separate entry of the source. Where two headings read alike, the source gives them in different places.
# Experiments:
# [1] = tested on: Aβ40 and Aβ42 peptide levels in N2a-APPswe cells; test: Aβ40 and Aβ42 peptide levels in N2a cell supernatants; assay type: cell-based, mouse; conditions: 250 μM, 24 h
# Outline: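 N2a-wt and N2a-APPswe cells left untreated or exposed to test compound at 250 μM for 24 h. Aβ40 and Aβ42 peptides quantified by ELISA.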
# [2] = tested on: AKT/GSK3β signaling in N2a-APPswe cells; test: AKT and GSK3β phosphorylation, western blot; assay type: cell-based, mouse; conditions: 250 μM, 30 min
# Outline: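 Murine N2a-APPswe cells exposed to test compound at 250 μM for 5, 15 or 30 min; basal pAKT in untreated N2a-wt and N2a-APPswe read at 30 min. Protein by BCA; lysates denatured 5 min at 95°C. Membranes blocked 1 h RT in 5% BSA for phospho-proteins, primaries 1:1000 overnight at 4°C, HRP secondaries 1 h RT.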
# [3] = tested on: Nrf2 in N2a-APPswe cells; test: Nrf2 cytoplasmatic and nuclear protein levels, western blot; assay type: cell-based, mouse; conditions: 250 μM, 6 h, vs untreated cells
# Outline: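 N2a-APPswe cells exposed to test compound at 250 μM for 2, 4 and 6 h. Cytoplasmic and nuclear Nrf2 assessed by western blot.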
# [4] = tested on: Nrf2 in N2a-APPswe cells; test: Nrf2 activation, Nrf2 Transcription Factor Assay Kit; assay type: cell-based, mouse; conditions: 250 μM
# Outline: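 N2a-APPswe cells exposed to test compound at 250 μM for 2, 4 and 6 h. Nrf2 activation determined with a commercial kit.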
# [5] = tested on: N2a-APPswe cells; test: Nrf2-dependent gene expression; assay type: cell-based, mouse
# [6] = tested on: BV-2 cells exposed to LPS; test: Nos2 and Il-1β mRNA in LPS-stimulated microglia, real-time RT-PCR; assay type: cell-based, mouse; conditions: BV-2, 250 μM, LPS 50 ng/mL, 18 h
# Outline: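 BV-2 cells given test compound at 250 μM, LPS 50 ng/mL added 30 min later, incubated 18 h. Nos2 and Il-1β mRNA measured by real-time RT-PCR. Mean ± SEM of four independent experiments, relative to untreated control.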
# [7] = tested on: BV-2 cells; test: Nrf2 silencing; assay type: cell-based, mouse; conditions: BV-2, Iso + LPS
# [8] = tested on: N2a-wt cells; test: Cell metabolism, Alamar Blue; assay type: cell-based, mouse; conditions: 24 h, Alamar Blue (Figure S1A)
# Outline: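 Cells exposed 24 h to test compound at 500, 250, 100, 50 or 5 μM, DMSO final up to 0.1% v/v. Resazurin 50 μM in PBS added 3 h before the end. Absorbance read at 570 nm with 620 nm reference. Highest nontoxic concentration chosen from metabolic capacity.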
# [9] = Blood-brain barrier permeability, PAMPA with 2% porcine polar brain lipid; assay type: in vitro ADME; conditions: 150 μg/mL, 16 h, cut-off 2.0 × 10^−6 cm s^−1 (Figure S4)
# Outline: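 PAMPA blood–brain barrier model using membranes with 2% (w/v) porcine polar brain lipid. Permeability given as experimental Papp in cm/s. Mean of three independent experiments, each run in duplicate.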
# [10] = tested on: APP/PS1 female mice; test: Aβ40 and Aβ42 levels in brain and plasma of 6-month-old females; assay type: in vivo, mouse; conditions: 1 month
# Outline: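 WT and APP/PS1 females given PBS vehicle or test compound at 50 mg/kg (APP/PS1 only) intranasally, without anaesthesia, by micropipette for 1 month; groups of 5 per arm. Brain Aβ40 and Aβ42 quantified. Mean ± SEM of five to six animals.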
# [11] = tested on: APP/PS1 female mice; test: Demographic and metabolic parameters of 6-month-old females; assay type: in vivo, mouse; conditions: 6-month-old APP/PS1 females, 50 mg/kg, 1 month
# Outline: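 WT and APP/PS1 females given PBS vehicle or test compound at 50 mg/kg (APP/PS1 only) intranasally for 1 month. Recorded body weight, adipose tissue weight, fasting glucose and triglycerides. Mean ± SEM of five to six animals.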
# [12] = tested on: WT and APP/PS1 male mice; test: Body weight and metabolic parameters of 11-month-old males; assay type: in vivo, mouse; conditions: 1 month
# [13] = tested on: APP/PS1 male mice; test: Y-maze test; assay type: in vivo, mouse; conditions: 100 mg/kg, 1 month
# Outline: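 Behavioural testing in 10-month-old APP/PS1 and WT littermate males, randomised n = 5 per group. Intranasal PBS or test compound at 100 mg/kg for 1 month. Distance travelled also recorded.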
# [14] = tested on: APP/PS1 male mice; test: Fear conditioning test; assay type: in vivo, mouse; conditions: 100 mg/kg, 1 month
# Outline: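 10-month-old males, n = 5 per group, given intranasal PBS or test compound at 100 mg/kg for 1 month. Day 1: paired auditory–shock stimuli, return to cage 1 min after last pair. Day 2: freezing scored 5 min in context A. Day 3: altered context B, freezing scored 3 min, then 3 min with auditory cue.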
# [15] = tested on: WT and APP/PS1 male mice; test: Hippocampal gene expression, real-time RT-PCR; assay type: in vivo, mouse
# Outline: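 Hippocampi of 11-month-old WT and APP/PS1 males after 1 month of intranasal PBS or test compound at 100 mg/kg. hAPP, Bace1, Il-1β, Iba1, Trem2, Hmox1, Ppargc1α and Bdnf mRNA measured by real-time RT-PCR.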
# [16] = cited from earlier work; for dose-normalized AUC t in plasma: oral
# [17] = N2a-APPswe, 1, 3 and 6 h (Figure S2)
# [18] = 6-month-old APP/PS1 females + Iso 50 mg/kg
# [19] = 6-month-old APP/PS1 females, 50 mg/kg, vs untreated
# [20] = APP/PS1 males, not statistically significant
# [21] = APP/PS1 + Iso vs APP/PS1, 100 mg/kg, 1 month
# [22] = APP/PS1 males, 100 mg/kg, 1 month
# [23] = WT and APP/PS1 males, 100 mg/kg, 1 month, not significant
smiles,measurement,setting,value
"CC=Cc1ccc(O)c(OC)c1 [Iso, 2‐methoxy‐4‐(prop‐1‐en‐1‐yl) phenol]",Aβ42 peptide levels,[1],no effect was observed
same,Aβ40 levels,[1]; vs untreated cells,significantly decreased
same,AKT phosphorylated levels,[2],AKT activation
same,GSK3β phosphorylated (Ser9) levels,[2],GSK3β inactivation
same,Nrf2 nuclear levels,[3],significantly increased
same,Nrf2 activation (ELISA kit),[4],increased Nrf2 activation
same,Hmox1 gene expression (reduced in N2a-APPswe),"[5]; N2a-APPswe, 250 μM, 3 h and 6 h",significantly reverted
same,Nqo1 gene expression,[5]; [17],induced
same,Sod1 gene expression,[5]; [17],induced
same,LPS-induced Il-1β gene expression,[6],reduced
same,LPS-induced Nos2 gene expression,[6],reduced
same,Iso-induced NO decrease in siGAPDH- or siNeg-transfected cells,[7],not affected
same,Iso-induced NO decrease in siNrf2-transfected cells,[7],reversed
same,highest nontoxic concentration tested,[8],250 µM
same,BBB permeability (PAMPA Papp),[9],could cross the BBB
same,plasma Aβ40 levels,[10]; [18],72.29 ± 7.271 picograms per milliliter
same,plasma Aβ42 levels,[10]; [18],83.88 ± 9.498 picograms per milliliter
same,brain Aβ40 levels,[10]; [19],decreased
same,brain Aβ42 levels,[10]; [19],decreased
same,adipose tissue weight,[11],did not reduce
same,triglycerides,"[12]; 11-month-old APP/PS1 males, 100 mg/kg",reduction
same,adipose tissue weight,"[12]; 11-month-old WT and APP/PS1 males, 100 mg/kg",trend toward a decrease
same,decrease in body weight,"[12]; 11-month-old males, intranasal 100 mg/kg",< 15%
same,Y-maze entries in the novel arm,[13]; [20],reversed this trend
same,Y-maze time spent in the novel arm,[13]; [20],reversed this trend
same,Y-maze distance traveled,[13]; males,not affected
same,"% of freezing, contextual memory (day 2)",[14]; APP/PS1 males,clear but not significant increase
same,associative memory (day 3),[14]; males,no differences were detected
same,decrease in Bdnf gene of APP/PS1 mice,[15]; [21],reversed
same,reduction in Ppargc1α mRNA levels of APP/PS1 mice,[15]; [21],reversed
same,Iba1 expression in hippocampus,[15]; [22],increased
same,h-APP gene expression in hippocampus,[15]; [22],not affected
same,increase in Trem2 gene expression (trend),[15]; [22],1.6 fold
same,reduction of Bace1 mRNA levels,"[15]; Iso-treated 11-month-old animals, 100 mg/kg, not significant",~ 4 fold
same,Bace1 mRNA levels in hippocampus,[15]; [23],clear tendency toward a reduction
same,Il1β mRNA levels in hippocampus,[15]; [23],clear tendency toward a reduction; also recorded: markedly reduced
same,Trem2 mRNA levels in hippocampus,"[15]; WT males, 100 mg/kg, 1 month",decreased
same,Hmox1 expression in hippocampus,"[15]; both WT and APP/PS1 males, 100 mg/kg, 1 month",increased
same,alpha half-life distribution time,[16]; after intravenous dosing,7 to 10 min
same,steady-state apparent volume of distribution,[16]; after intravenous dosing,11 to 25.2 L/kg
same,dose-normalized AUCinf in plasma,"[16]; intravenous 35 mg/kg, mice",6.76 µg·min/mL/kg
same,dose-normalized AUC t in plasma,"[16]; first listed of doses 35, 70 and 140 mg/kg, mice",1.91 µg·min/mL/kg
same,dose-normalized AUC t in plasma,"[16]; second listed of doses 35, 70 and 140 mg/kg, mice",1.68 µg·min/mL/kg
same,dose-normalized AUC t in plasma,"[16]; third listed of doses 35, 70 and 140 mg/kg, mice",1.45 µg·min/mL/kg
